Activity calls are given as the source filed them. No cut-off for these calls is given here.

This is an account of results in ChEMBL document CHEMBL4312019, “Design, synthesis, and evaluation of compounds capable of reducing Pseudomonas aeruginosa virulence” (Eur J Med Chem, 2020).

Assay [1] deals with Pseudomonas aeruginosa. As to the kind of experiment: Inhibition of biofilm formation in Pseudomonas aeruginosa at 50 uM relative to control. It counts as functional.
The subject of assay [2] is Pseudomonas aeruginosa. As to the kind of experiment: Inhibition of pyocyanin production in Pseudomonas aeruginosa at 50 uM relative to control. It counts as functional.
Assay [3] concerns Pseudomonas aeruginosa. As to the kind of experiment: Inhibition of biofilm formation in Pseudomonas aeruginosa PAO1 at 10 uM incubated for 10 hrs by crystal violet staining based microtiter plate method relative to control. It counts as functional. To be noted: PAO1, 10 h. Summed up: (§1)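 PAO1 or PA14 grown at 37 °C with 10 µM compound or vehicle. Expressed as percent biofilm biomass versus vehicle-treated control; mean ± SEM.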

For assay [4], the target named is Voltage-gated inwardly rectifying potassium channel KCNH2 (Homo sapiens, UniProt Q12809). As to the kind of experiment: Inhibition of human ERG.
Voltage-gated inwardly rectifying potassium channel KCNH2, sequence (Q12809 whole entry): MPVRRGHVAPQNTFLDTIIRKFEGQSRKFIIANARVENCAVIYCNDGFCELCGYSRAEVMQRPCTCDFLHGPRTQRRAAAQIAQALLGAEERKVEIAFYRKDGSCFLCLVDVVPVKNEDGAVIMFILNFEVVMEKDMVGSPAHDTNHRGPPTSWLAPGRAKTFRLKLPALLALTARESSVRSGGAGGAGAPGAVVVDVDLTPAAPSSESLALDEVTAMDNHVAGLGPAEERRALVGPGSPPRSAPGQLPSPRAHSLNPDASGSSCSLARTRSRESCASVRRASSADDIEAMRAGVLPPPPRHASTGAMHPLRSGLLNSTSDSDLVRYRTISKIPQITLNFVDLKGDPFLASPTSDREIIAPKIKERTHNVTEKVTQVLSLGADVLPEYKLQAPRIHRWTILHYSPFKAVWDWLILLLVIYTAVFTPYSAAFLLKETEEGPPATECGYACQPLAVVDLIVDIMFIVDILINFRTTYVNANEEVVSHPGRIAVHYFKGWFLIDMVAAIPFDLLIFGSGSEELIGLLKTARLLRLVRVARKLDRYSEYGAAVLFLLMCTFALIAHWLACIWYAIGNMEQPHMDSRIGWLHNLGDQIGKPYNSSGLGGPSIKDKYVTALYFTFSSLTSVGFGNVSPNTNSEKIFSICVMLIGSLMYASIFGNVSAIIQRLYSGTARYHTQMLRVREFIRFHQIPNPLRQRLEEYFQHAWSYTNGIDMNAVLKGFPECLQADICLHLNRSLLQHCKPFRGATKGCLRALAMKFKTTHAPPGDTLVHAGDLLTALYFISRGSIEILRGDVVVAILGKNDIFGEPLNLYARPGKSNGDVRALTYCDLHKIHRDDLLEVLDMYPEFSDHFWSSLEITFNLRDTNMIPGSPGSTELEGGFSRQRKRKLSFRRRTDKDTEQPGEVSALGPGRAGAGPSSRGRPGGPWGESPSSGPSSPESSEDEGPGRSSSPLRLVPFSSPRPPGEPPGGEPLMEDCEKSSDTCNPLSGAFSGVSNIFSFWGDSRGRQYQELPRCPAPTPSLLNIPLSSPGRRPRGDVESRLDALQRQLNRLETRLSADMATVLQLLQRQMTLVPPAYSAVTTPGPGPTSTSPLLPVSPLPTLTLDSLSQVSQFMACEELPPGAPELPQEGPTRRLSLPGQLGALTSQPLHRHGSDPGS
Assay [5] concerns the target T1, Transcriptional regulator MvfR (Pseudomonas aeruginosa PA14) (UniProt A0A072ZLE6).
T1 sequence (whole entry): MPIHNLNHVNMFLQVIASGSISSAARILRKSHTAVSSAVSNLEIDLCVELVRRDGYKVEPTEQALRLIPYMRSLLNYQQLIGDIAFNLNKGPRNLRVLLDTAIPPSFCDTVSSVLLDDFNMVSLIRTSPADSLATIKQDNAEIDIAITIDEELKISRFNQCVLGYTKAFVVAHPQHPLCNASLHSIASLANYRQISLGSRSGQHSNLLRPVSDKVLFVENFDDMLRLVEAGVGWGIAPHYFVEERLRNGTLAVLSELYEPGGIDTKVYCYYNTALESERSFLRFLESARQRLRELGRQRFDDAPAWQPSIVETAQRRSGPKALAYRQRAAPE
As to the kind of experiment: Inhibition of Pseudomonas aeruginosa PA14 PqsR transfected with pAW1-GFP at 10 uM measured after 12 hrs by fluorescence based microtiter plate reader method. The method in brief:
(§2)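 GFP reporter strains (PqsR: PA14 pAW1::GFP; LasR: PAO1 lasB::GFP) grown 12 h in LB broth with 5% BSA, with or without 10 µM compound.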

The target of assay [6] is Transcriptional activator protein LasR (Pseudomonas aeruginosa (strain ATCC 15692 / PAO1 / 1C / PRS 101 / LMG12228)) (UniProt P25084). As to the kind of experiment: Inhibition of Pseudomonas aeruginosa PAO1 LasR transfected with lasB-GFP at 10 uM measured after 12 hrs by fluorescence based microtiter plate reader method. The method in brief: as §2
Transcriptional activator protein LasR (Pseudomonas aeruginosa (strain ATCC 15692 / PAO1 / 1C / PRS 101 / LMG12228)), sequence (P25084 whole entry): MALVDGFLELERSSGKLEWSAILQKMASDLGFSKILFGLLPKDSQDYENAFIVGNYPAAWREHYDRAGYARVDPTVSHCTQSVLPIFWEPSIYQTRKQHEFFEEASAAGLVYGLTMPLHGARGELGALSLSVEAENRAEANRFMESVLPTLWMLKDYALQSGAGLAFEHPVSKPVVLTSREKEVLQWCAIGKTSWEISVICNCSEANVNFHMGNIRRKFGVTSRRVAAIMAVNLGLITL
Assay [7] deals with Pseudomonas aeruginosa. In words: Inhibition of biofilm formation in Pseudomonas aeruginosa PA14 at 10 uM incubated for 10 hrs by crystal violet staining based microtiter plate method relative to control. It counts as functional. To be noted: PA14, 10 h. The method in brief: as §1
Assay [8] has as its target T1, Transcriptional regulator MvfR (Pseudomonas aeruginosa PA14). As to the kind of experiment: Inhibition of Pseudomonas aeruginosa PAO1 PqsR assessed as increase in pyocyanin production level at 10 uM measured after 10 mins by spectrometry based analysis relative to control. The method in brief:
(§3)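 PAO1 cultured with or without 10 µM compound. Pyocyanin quantified by a spectrometry-based method and expressed as percent of vehicle-treated control. Mean ± SEM of at least 32 replicates.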

The test system of assay [9] is Pseudomonas aeruginosa. As to the kind of experiment: Inhibition of pyoverdin production in Pseudomonas aeruginosa at 10 uM relative to control. The format is functional.
Assay [10] relates to Pseudomonas aeruginosa. As to the kind of experiment: Inhibition of pyocyanin production in Pseudomonas aeruginosa at 1 uM relative to control. It counts as functional.
Assay [11] concerns the target T1, Transcriptional regulator MvfR (Pseudomonas aeruginosa PA14). As to the kind of experiment: Inhibition of Pseudomonas aeruginosa PAO1 PqsR assessed as reduction in pyocyanin production level at 10 uM measured after 10 mins by spectrometry based analysis. Summed up:
as §3

Assay [12] relates to Pseudomonas aeruginosa. In words: Inhibition of biofilm formation in Pseudomonas aeruginosa PA14 at 10 uM incubated for 10 hrs by crystal violet staining based microtiter plate method. The format is functional, organism-based. Summed up: as §1
For assay [13], the system named is Pseudomonas aeruginosa. As to the kind of experiment: Inhibition of biofilm formation in Pseudomonas aeruginosa PAO1 at 10 uM incubated for 10 hrs by crystal violet staining based microtiter plate method. The format is functional, organism-based. Summed up:
as §1

The nature of assay [14]: Inhibition of quorum sensing system in Pseudomonas aeruginosa assessed as reduction of rhamnolipids level at 10 uM measured after 24 hrs by methylene-blue based assay. The method in brief:
(§4)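 P. aeruginosa grown 24 h with or without 10 µM compound. Rhamnolipids quantified by methylene-blue assay against a six-point standard curve of commercial rhamnolipids.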

Assay [15] is described as follows: Inhibition of quorum sensing system in Pseudomonas aeruginosa assessed as reduction of rhamnolipids level at 10 uM measured after 24 hrs by methylene-blue based assay relative to control. The method in brief: as §4
In assay [16] the test system is Pseudomonas aeruginosa. As to the kind of experiment: Inhibition of pyocyanin production in Pseudomonas aeruginosa at 100 uM relative to control. It counts as functional.
For assay [17], the target named is T1, Transcriptional regulator MvfR (Pseudomonas aeruginosa PA14). As to the kind of experiment: Inhibition of Pseudomonas aeruginosa PqsR at 5 uM relative to control.

On to `O=C(Cc1ccc(Br)cc1)N[C@H]1CCOC1=O`, for which the inhibition (in general, the relative decrease from the control value, in per cent) at 50 µM is 40% in the assay with Pseudomonas aeruginosa [1] and 10 to 30% in the assay on Pseudomonas aeruginosa [2].

Turning to `O=C(CCNC(=O)c1cccc([N+](=O)[O-])c1)Nc1nc(=O)[nH]cc1F`, the inhibition at 10 µM in the assay on Pseudomonas aeruginosa [3] and in the assay on Pseudomonas aeruginosa [7] was 40 to 60% in each case. For the same molecule, 356 µM corresponded to half-maximal inhibition in [4] (IC50). Moreover, the inhibition entry in assay [5] was “Active”. The inhibition entry in assay [6] is “inactive”. In addition, the inhibition in assay [8] fell in the range of 20 to 90%.

In the case of `O=C1C=C(Br)/C(=C/Br)O1`, the inhibition at 10 µM in the assay on Pseudomonas aeruginosa [9] is over 90%.

As for `O=C(CCCS(=O)(=O)c1ccccc1)Nc1cc[nH]c(=O)n1`, the inhibition at 10 µM in the assay with Pseudomonas aeruginosa [3] and in the assay with Pseudomonas aeruginosa [7] was 40 to 60% throughout. For the same molecule, the IC50 (usually the concentration that inhibits the measured activity by half) in [4] worked out at 67.8 µM. Also, the inhibition in [8] was in the range of 20 to 90%.

`O=C(CSc1nc2cc([N+](=O)[O-])ccc2[nH]1)Nc1ccc(Oc2ccccc2)cc1`: it took 8.24 µM to reach half-maximal inhibition in assay [4] (IC50). Moreover, at 1 µM the inhibition in the assay with Pseudomonas aeruginosa [10] was 95%.

In the case of `CCCCOc1ccc(Cl)c(OCCCC)c1/N=N/c1c(O)ccc2ccccc12`, the inhibition entry (in assay [11]; in the assay on Pseudomonas aeruginosa [12]; with Pseudomonas aeruginosa [13]) was “inactive” throughout. The molecule also yielded an IC50 in assay [4] of 0.38 µM.

As to `Cc1ccc(N(C)C(=O)c2ccc3c(c2)CC(c2ccc(Cl)cc2)OC3=O)cc1C` (stereo not drawn), the inhibition at 10 µM with Pseudomonas aeruginosa [3] and in the assay with Pseudomonas aeruginosa [7] was 40 to 60% throughout. In addition, in assay [4], the IC50 was found to be 2.92 µM.

Regarding `O=C(c1cn(CCCNCc2ccc(Oc3ccc(Cl)cc3)cc2)nn1)N1CCOCC1`, in assay [14], the inhibition result is “inactive”. In addition, the inhibition at 10 µM in the assay with Pseudomonas aeruginosa [3] and with Pseudomonas aeruginosa [7] was 40 to 60% each time. Half-maximal inhibition in [4] (IC50) was put at 0.678 µM.

As for `O=C(CCCS(=O)(=O)c1ccccc1)NC1CCOC1=O` (stereo not drawn), the inhibition at 10 µM with Pseudomonas aeruginosa [3] and with Pseudomonas aeruginosa [7] was 40 to 60% each time. Also, the inhibition in [15] fell in the range of 30 to 50%. Moreover, the IC50 in [4] amounted to 109 µM.

Take `Cc1ccc(NC(=O)c2ccc3c(c2)CC(c2ccc(Cl)cc2)OC3=O)cc1C` (stereo not drawn): the inhibition at 10 µM in the assay on Pseudomonas aeruginosa [3] and in the assay on Pseudomonas aeruginosa [7] was 40 to 60% in each case. The IC50 in assay [4] was found to be 6.77 µM.

Turning to `CCCCOc1cc(Cl)c(/N=N/c2c(O)ccc3ccccc23)c(OCCCC)c1`, the inhibition result (in [11]; with Pseudomonas aeruginosa [12]; with Pseudomonas aeruginosa [13]) was “inactive” in each case. Moreover, in assay [4], 0.4 µM corresponded to half-maximal inhibition (IC50).

`CCCCOc1cc(Cl)cc(OCCCC)c1/N=N/c1c(O)ccc2ccccc12`: the inhibition result (in assay [11]; in the assay on Pseudomonas aeruginosa [12]; in the assay with Pseudomonas aeruginosa [13]) was “inactive” each time.

Turning to `O=C(CCCS(=O)(=O)c1ccccc1)Nc1nc(=O)[nH]cc1F`, the inhibition at 10 µM in the assay on Pseudomonas aeruginosa [3] and in the assay with Pseudomonas aeruginosa [7] was 40 to 60% each time. For the same molecule, in assay [4], the IC50 was 40.5 µM. For the same molecule, the inhibition entry in assay [5] and in [6] was “inactive” in each case. Moreover, the inhibition in assay [8] fell in the range of 20 to 90%.

In the case of `O=C(CCCC(=O)c1cccc([N+](=O)[O-])c1)NC1CCCC1`, the inhibition at 10 µM with Pseudomonas aeruginosa [3] and with Pseudomonas aeruginosa [7] was 40 to 60% each time. In addition, the inhibition in [15] was 30 to 50%. This molecule also yielded an IC50 in [4] of 20.4 µM.

Molecule `CCCCCCCCCNC(=O)CC(=O)c1ccccc1` displayed an inhibition at 100 µM with Pseudomonas aeruginosa [16] of 90%.

Consider `O=C(CCNC(=O)c1cccc([N+](=O)[O-])c1)NC1CCOC1=O` (stereo not drawn), for which the inhibition at 10 µM in the assay with Pseudomonas aeruginosa [3] and in the assay on Pseudomonas aeruginosa [7] was 40 to 60% each time. In addition, the inhibition in assay [15] lay in the range of 30 to 50%. Moreover, the IC50 in assay [4] is 904 µM.

Take `CCCCCCCc1[nH]c2ccc([N+](=O)[O-])cc2c(=O)c1CO`: the inhibition at 10 µM in the assay with Pseudomonas aeruginosa [3] and in the assay with Pseudomonas aeruginosa [7] was 40 to 60% each time. Moreover, the inhibition in [17] was determined as 100%.
